# Measurements taken from PubChem BioAssay.
# Values without a mark were called inactive. Active and inactive are the calls of the source.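 How the source made its calls, unless noted: active means viability at or under a set limit in both replicates, limit being median viability minus 3 SD (cut at about 48% in these data, passing the limit was not always enough); inconclusive means at or under the limit in just one replicate; inactive means at or above the limit in both replicates.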
# Experiment: HUVEC growth inhibition – cell-based, human, primary screen (AID 575;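 active means viability at or below 30% in both replicate assays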;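 further: 100% = median of untreated cell wells with 0.1% DMSO on each plate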)
# Details: HUVEC proliferation, CellTiter-Glo luminescence, 72 h; at 10 µM; active compounds read low
# Summary of the method: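 Assay system: primary human umbilical vein endothelial cells / Buffer or medium: endothelial basal medium with 2% FBS plus growth supplements / Compound dosing: one dose, 10 µM final, 0.1% DMSO / Timing: 72 h treatment at 37 °C / Signal: CTG luminescence / Benchmarks: 32 DMSO-only cell-control wells (high), 32 MePR drug-control wells (low) per plate / Plate: collagen-coated 384-well format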
row,SMILES,viability [%]
1,COC(=O)c1ccc2c(c1)C(=O)N(C1CCCCC1)C2=O,105
2,CCOc1ccc(OCC)c(NS(=O)(=O)c2ccc3c(c2)n(C)c(=O)c(=O)n3C)c1,112
3,CC(=O)OC(C(=O)NCc1ccco1)c1cccnc1 (configuration not stated),104
4,Cc1ccccc1CN1CCN(C(=O)c2cccc(F)c2)CC1,94.7
5,CCN(CC)CCCN1C(=O)C(=O)/C(=C(/O)c2ccc(C)cc2)C1c1ccccn1 (configuration not stated),98.7
6,COc1ccc(CCNS(=O)(=O)c2ccc(C(=O)NCc3ccco3)cc2)cc1OC,83.4
7,O=C(Nc1ccc(Cl)c(Cl)c1)Nc1cc(C(=O)N2CCOCC2)ccc1N1CCCCC1,105
8,COc1ccc(-c2coc3c(CN4CCCCC4)c(O)c(CN4CCCCC4)c(O)c3c2=O)cc1,76.7
9,CCc1nnc(NC(=O)CSc2nnc(-c3ccoc3C)n2CC(C)C)s1,85.8
10,O=C(O)C1C2CCC(C2)C1C(=O)NCCCn1ccnc1 (configuration not stated),112
11,COc1cccc2cc(C(=O)n3ccc(C)n3)c(=O)oc12,111
12,CC1(C)CC(=O)c2cc(OCC(=O)N3CCN(c4ccccc4F)CC3)ccc2O1,99.1
13,O=C(CSc1nnc(-c2ccccc2)o1)N1CCc2ccccc2C1,85.3
14,CCS(=O)(=O)c1nc2ccccc2n1CC(=O)N1CCOCC1,95.4
15,O=C(Cn1cnc2sc(-c3ccccc3)cc2c1=O)N1CCOCC1,116
16,Cc1ccc(NCc2nnc(SCC(=O)NCc3ccco3)n2CC2CCCO2)cc1Cl (configuration not stated),85.6
17,Cn1nc(-c2ccc(C(=O)N3CCN(c4ccccc4)CC3)cc2)c2ccccc2c1=O,71.2
18,CCc1nnc(NC(=O)CCC(=O)Nc2ccccc2)s1,94.8

row,SMILES,viability [%]
1,COc1cccc(-c2csc3nc[nH]c(=O)c23)c1,92.6
2,COc1cccc(-n2c(SCC(=O)OC(C)C)nnc2-c2cccnc2)c1,88.3
3,CC(=O)c1ccc(NC(=O)CSc2nnc(-c3ccoc3C)n2Cc2ccccc2)cc1,80.3
4,O=C(Nc1ccc2c(c1)C(=O)N(C1CCCCC1)C2=O)C1CCCO1 (configuration not stated),90.8
5,CN(Cc1nc(-c2ccncc2)no1)S(=O)(=O)c1ccc(Br)cc1,90.4
6,O=C(CCCN1C(=O)c2ccccc2C1=O)NCc1cccnc1,95.9
7,Nc1nc(CN2CCOCC2)cs1,101
8,O=C1CC(C(=O)Nc2ccccc2)C2(CCCC2)O1 (configuration not stated),98.4
9,CCC1(CC)C(=O)N(C)C(=O)NC1=NCc1ccccc1,110
10,O=C(CN1C(=O)COc2ccccc21)NCCCN1CCc2ccccc2C1,83.2
11,COc1ccccc1CNC(=O)C1CCN(S(=O)(=O)N2CCCCC2)CC1,83.4
12,CCCN(CCC)CCCNS(=O)(=O)c1ccc2c(c1)oc(=O)n2C,92.2
13,O=C(COC(=O)c1ccc(NS(=O)(=O)c2ccc3c(c2)OCCO3)cc1)NCC1CCCO1 (configuration not stated),104
14,O=C(c1nc2n(n1)C(c1ccc(Cl)cc1)C=C(c1ccccc1)N2)N1CCOCC1 (configuration not stated),96.9
15,Cc1cc(N2C(=O)C(O)=C(C(=O)c3ccc(C)o3)C2c2cccs2)no1 (configuration not stated),64.2
16,Cc1cc(NCCCn2ccnc2)n2c(nc3ccccc32)c1C#N,94
17,COc1ccc(CCNS(=O)(=O)c2ccc3c(c2)OCCO3)cc1,109
18,Cc1ccc(C)c(C(=O)NC2CC(C)(C)NC(C)(C)C2)c1,98.5

# Experiment: growth inhibitors of H69AR lung tumor, primary screen, human, duplicate replicates (AID 580);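 further: 100% = mean luminescence of untreated wells and 0% = no signal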
# Details: H69AR lung tumor cells viability, ATP luminescence, 72 h; at 10 µM; active compounds read low
row,SMILES,viability
1,COC(=O)c1ccc2c(c1)C(=O)N(C1CCCCC1)C2=O,104%
2,CCOc1ccc(OCC)c(NS(=O)(=O)c2ccc3c(c2)n(C)c(=O)c(=O)n3C)c1,95.1%
3,CC(=O)OC(C(=O)NCc1ccco1)c1cccnc1 (configuration not stated),87%
4,Cc1ccccc1CN1CCN(C(=O)c2cccc(F)c2)CC1,101%
5,CCN(CC)CCCN1C(=O)C(=O)/C(=C(/O)c2ccc(C)cc2)C1c1ccccn1 (configuration not stated),91.8%
6,COc1ccc(CCNS(=O)(=O)c2ccc(C(=O)NCc3ccco3)cc2)cc1OC,80.9%
7,O=C(Nc1ccc(Cl)c(Cl)c1)Nc1cc(C(=O)N2CCOCC2)ccc1N1CCCCC1,95.9%
8,COc1ccc(-c2coc3c(CN4CCCCC4)c(O)c(CN4CCCCC4)c(O)c3c2=O)cc1,1.48% (active)
9,CCc1nnc(NC(=O)CSc2nnc(-c3ccoc3C)n2CC(C)C)s1,106%
10,O=C(O)C1C2CCC(C2)C1C(=O)NCCCn1ccnc1 (configuration not stated),90.6%
11,COc1cccc2cc(C(=O)n3ccc(C)n3)c(=O)oc12,93.4%
12,CC1(C)CC(=O)c2cc(OCC(=O)N3CCN(c4ccccc4F)CC3)ccc2O1,91.8%
13,O=C(CSc1nnc(-c2ccccc2)o1)N1CCc2ccccc2C1,93.1%
14,CCS(=O)(=O)c1nc2ccccc2n1CC(=O)N1CCOCC1,91%
15,O=C(Cn1cnc2sc(-c3ccccc3)cc2c1=O)N1CCOCC1,97%
16,Cc1ccc(NCc2nnc(SCC(=O)NCc3ccco3)n2CC2CCCO2)cc1Cl (configuration not stated),88.5%
17,Cn1nc(-c2ccc(C(=O)N3CCN(c4ccccc4)CC3)cc2)c2ccccc2c1=O,92.4%
18,CCc1nnc(NC(=O)CCC(=O)Nc2ccccc2)s1,90%

row,SMILES,viability
1,COc1cccc(-c2csc3nc[nH]c(=O)c23)c1,86.7%
2,COc1cccc(-n2c(SCC(=O)OC(C)C)nnc2-c2cccnc2)c1,97.4%
3,CC(=O)c1ccc(NC(=O)CSc2nnc(-c3ccoc3C)n2Cc2ccccc2)cc1,93.5%
4,O=C(Nc1ccc2c(c1)C(=O)N(C1CCCCC1)C2=O)C1CCCO1 (configuration not stated),90.9%
5,CN(Cc1nc(-c2ccncc2)no1)S(=O)(=O)c1ccc(Br)cc1,89.6%
6,O=C(CCCN1C(=O)c2ccccc2C1=O)NCc1cccnc1,94.2%
7,Nc1nc(CN2CCOCC2)cs1,100%
8,O=C1CC(C(=O)Nc2ccccc2)C2(CCCC2)O1 (configuration not stated),93.9%
9,CCC1(CC)C(=O)N(C)C(=O)NC1=NCc1ccccc1,93.1%
10,O=C(CN1C(=O)COc2ccccc21)NCCCN1CCc2ccccc2C1,94.8%
11,COc1ccccc1CNC(=O)C1CCN(S(=O)(=O)N2CCCCC2)CC1,81.7%
12,CCCN(CCC)CCCNS(=O)(=O)c1ccc2c(c1)oc(=O)n2C,94.7%
13,O=C(COC(=O)c1ccc(NS(=O)(=O)c2ccc3c(c2)OCCO3)cc1)NCC1CCCO1 (configuration not stated),107%
14,O=C(c1nc2n(n1)C(c1ccc(Cl)cc1)C=C(c1ccccc1)N2)N1CCOCC1 (configuration not stated),91.9%
15,Cc1cc(N2C(=O)C(O)=C(C(=O)c3ccc(C)o3)C2c2cccs2)no1 (configuration not stated),79.9%
16,Cc1cc(NCCCn2ccnc2)n2c(nc3ccccc32)c1C#N,100%
17,COc1ccc(CCNS(=O)(=O)c2ccc3c(c2)OCCO3)cc1,103%
18,Cc1ccc(C)c(C(=O)NC2CC(C)(C)NC(C)(C)C2)c1,86.7%
